One series deals with T1, Kallikrein-13 (Homo sapiens, UniProt Q9UKR3).
T1 sequence (Q9UKR3 whole entry): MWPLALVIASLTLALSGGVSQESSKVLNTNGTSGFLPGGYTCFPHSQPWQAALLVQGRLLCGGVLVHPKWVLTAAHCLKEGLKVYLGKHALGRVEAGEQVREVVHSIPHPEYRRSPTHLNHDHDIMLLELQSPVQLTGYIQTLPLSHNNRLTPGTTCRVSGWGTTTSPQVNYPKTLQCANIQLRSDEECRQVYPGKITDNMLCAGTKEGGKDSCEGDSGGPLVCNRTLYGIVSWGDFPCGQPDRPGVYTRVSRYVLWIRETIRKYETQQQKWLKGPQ
Kind of series: Inhibition of recombinant human C-terminal polyHis-tagged KLK13 (1 to 262 residues) expressed in HEK293 cells using fluorogenic Boc-VPR-AMC peptide as substrate by fluorescence based assay. The procedure, abridged:
(§1)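 Panel of human serine proteases. Substrates and assay conditions followed each supplier's recommendations. Peptides were first screened at 50 μM. Where inhibition was detectable, hydrolytic activity was measured across a range of peptide concentrations. Ki was obtained by fitting to the tight-binding inhibitor rate equation.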

A short description of series [1]: Inhibition of rabbit plasma kallikrein using fluorogenic H-Pro-Phe-Arg-AMC peptide as substrate preincubated for 15 mins followed by substrate addition measured by fluorescence-based assay. Particulars: read-out: Ki(app). On the set-up: species or system Oryctolagus cuniculus. An outline of the steps:
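Assays ran at 25 °C in 50 mM Tris-HCl, 250 mM NaCl, 1.5 μM BSA, pH 7.5. PKal (nominal 1–2 nM) was preincubated 15 min with serially diluted peptide. […] Human PKal was purified from plasma; rat PKal was made in-house or bought; other species were purified in-house from kaolin-activated plasma.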

The nature of series [2]: Half life in Sprague-Dawley rat at 5 mg/kg, iv by LC-MS/MS analysis. The series is classed as ADME, organism-based. As to conditions: in vivo. The procedure, abridged:
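Groups of 2 male Sprague-Dawley rats were dosed IV at 5 mg/kg. Serial tail-vein blood was drawn into EDTA at 5–240 min, and plasma peptide was quantified by LC-MS/MS against 16–4000 ng/mL calibration lines in rat plasma. AUC was calculated by the trapezoidal method.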

Series [3] is described as follows: Plasma clearance in Sprague-Dawley rat at 5 mg/kg, iv measured up to 240 mins post dose by LC-MS/MS analysis. It is filed as ADME, organism-based. An outline of the steps: (§2)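 Male Sprague-Dawley rats, 2 per group, given 5 mg/kg intravenously. Blood sampled through tail-vein cannulae at 5, 10, 20, 30, 60, 120, 180 and 240 min into EDTA tubes and spun to plasma.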

In the next series the target is T2, Kallikrein-2 (Homo sapiens, UniProt P20151).
T2 sequence (P20151 whole entry): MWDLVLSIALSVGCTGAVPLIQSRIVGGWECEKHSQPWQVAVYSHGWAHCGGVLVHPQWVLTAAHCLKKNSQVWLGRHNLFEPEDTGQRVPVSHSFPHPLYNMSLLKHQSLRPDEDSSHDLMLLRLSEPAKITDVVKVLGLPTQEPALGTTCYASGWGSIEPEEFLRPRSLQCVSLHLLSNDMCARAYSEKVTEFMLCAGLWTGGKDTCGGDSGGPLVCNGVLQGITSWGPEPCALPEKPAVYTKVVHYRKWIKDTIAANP
Kind of series: Inhibition of recombinant human C-terminal 10His-tagged KLK2 (1 to 261 residues) expressed in mouse NS0 cells using fluorogenic PFR-AMC peptide as substrate after 5 mins by fluorescence based assay. The procedure, abridged:
(§3)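 Human serine proteases were assayed with substrates and conditions set by each supplier's recommendations. Peptides were first screened at 50 μM. Where inhibition was detected, Ki was determined from activity across peptide concentrations using a tight-binding rate equation.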

A short description of series [4]: Half life in human plasma at 4 uM measured up to 24 hrs by LC-MS/MS analysis. It is filed as ADME, cell-free. An outline of the steps: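 Peptide from a 0.16 mM DMSO stock was added to human, rat or mouse plasma (final 4 μM) or to homogenized human vitreous (final 1 μM), with internal standard. Samples were incubated at 37 °C for up to 24 h and extracted with water/acetonitrile/methanol 1:3:3.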

The target in the next series is Coagulation factor XI (Homo sapiens, UniProt P03951). Kind of series: Inhibition of human factor 11a using fluorogenic peptide as substrate by fluorescence based assay. An outline of the steps:
as §3

Series [5] is described as follows: Volume of distribution at steady state in Sprague-Dawley rat at 5 mg/kg, iv measured up to 240 mins post dose by LC-MS/MS analysis. The series is classed as ADME, organism-based. Particulars: in vivo, read-out: Vdss. An outline of the steps:
as §2

For the next series, the target named is T3, Kallikrein-5 (Homo sapiens, UniProt Q9Y337).
T3 sequence (Q9Y337 whole entry): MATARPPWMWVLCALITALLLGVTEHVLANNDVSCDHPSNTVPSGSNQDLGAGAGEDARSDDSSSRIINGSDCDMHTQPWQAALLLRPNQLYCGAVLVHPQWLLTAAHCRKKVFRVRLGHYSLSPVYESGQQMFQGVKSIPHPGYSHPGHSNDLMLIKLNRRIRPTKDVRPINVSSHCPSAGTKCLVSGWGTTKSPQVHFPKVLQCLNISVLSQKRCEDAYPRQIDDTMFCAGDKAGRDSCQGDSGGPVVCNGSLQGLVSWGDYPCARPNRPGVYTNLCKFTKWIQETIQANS
Kind of series: Inhibition of recombinant human C-terminal 10His-tagged KLK5 (67 to 293 residues) expressed in mouse NS0 cells using fluorogenic Boc-VPR-AMC peptide as substrate after 5 mins by fluorescence based assay. An outline of the steps: as §3

The target of the next series is Kallikrein-1 (Homo sapiens, UniProt P06870). Kind of series: Inhibition of recombinant human C-terminal His-tagged KLK1 (1 to 262 residues) expressed in HEK293 cells using fluorogenic PFR-AMC peptide as substrate by fluorescence based assay. An outline of the steps: as §3
The target in another series is Granzyme B (Homo sapiens, UniProt P10144). Kind of series: Inhibition of recombinant human Granzyme B (21 to 247 residues) using […] Ac-IEPD-pNA peptide as substrate […]. An outline of the steps: as §1
Series [6] is described as follows: Half life in New Zealand white rabbit eye at 2 mg/ml, administered via ivt injection by HPLC analysis. The series is classed as ADME, tissue-based, Oryctolagus cuniculus. Particulars: topical or ocular. An outline of the steps:
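Male New Zealand White rabbits (10 weeks old, ~2 kg) received one 50 μL intravitreal injection per eye of peptide at 2 mg/mL in 50 mM sodium phosphate, pH 7.2. Animals were sacrificed at 15 min, 1, 4, 8, 24, 48 and 96 h (3 per time point). Whole vitreous was homogenized, clarified, 0.2 μm filtered and assayed by LC-MS/MS, with a lower limit of detection of 1 ng/mL in vitreous.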

Each structure is given as a SMILES string.

Chain of Kallikrein-1 (P06870 whole entry, the tested form may be a part): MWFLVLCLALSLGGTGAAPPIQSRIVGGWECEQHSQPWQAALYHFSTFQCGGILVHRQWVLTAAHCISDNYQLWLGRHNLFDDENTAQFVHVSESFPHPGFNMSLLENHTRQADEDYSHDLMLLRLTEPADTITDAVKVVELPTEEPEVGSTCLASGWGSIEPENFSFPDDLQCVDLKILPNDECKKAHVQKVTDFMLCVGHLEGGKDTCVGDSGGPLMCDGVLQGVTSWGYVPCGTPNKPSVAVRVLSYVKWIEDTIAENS
Chain of Coagulation factor XI (P03951 19-387 limits assumed): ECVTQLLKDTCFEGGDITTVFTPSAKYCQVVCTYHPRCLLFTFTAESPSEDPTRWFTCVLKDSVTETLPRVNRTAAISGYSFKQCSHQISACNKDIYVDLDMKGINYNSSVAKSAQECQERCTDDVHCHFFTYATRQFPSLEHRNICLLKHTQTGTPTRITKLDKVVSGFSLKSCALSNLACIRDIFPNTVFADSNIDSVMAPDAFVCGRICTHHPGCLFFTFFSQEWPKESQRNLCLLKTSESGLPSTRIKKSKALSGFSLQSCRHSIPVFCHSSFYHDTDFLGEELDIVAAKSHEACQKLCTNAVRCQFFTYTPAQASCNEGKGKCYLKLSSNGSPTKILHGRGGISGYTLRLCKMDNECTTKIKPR
Chain of Coagulation factor XI (P03951 388-625 limits assumed): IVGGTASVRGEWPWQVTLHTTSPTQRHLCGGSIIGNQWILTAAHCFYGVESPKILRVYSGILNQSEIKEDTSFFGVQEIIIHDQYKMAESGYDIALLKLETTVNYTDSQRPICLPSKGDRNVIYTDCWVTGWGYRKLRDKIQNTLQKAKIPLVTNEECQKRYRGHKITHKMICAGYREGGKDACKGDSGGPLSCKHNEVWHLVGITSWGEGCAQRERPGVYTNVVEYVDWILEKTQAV
Chain of Granzyme B (P10144 whole entry, the tested form may be a part): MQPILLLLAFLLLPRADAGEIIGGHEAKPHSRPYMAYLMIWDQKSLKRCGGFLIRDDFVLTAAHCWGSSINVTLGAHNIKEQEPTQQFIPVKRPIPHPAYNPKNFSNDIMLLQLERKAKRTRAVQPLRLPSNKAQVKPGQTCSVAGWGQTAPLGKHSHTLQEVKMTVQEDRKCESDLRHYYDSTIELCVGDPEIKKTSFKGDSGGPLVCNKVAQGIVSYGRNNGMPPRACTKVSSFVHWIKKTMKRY

Take `CC(=O)N[C@H]1CSCc2cc3cc(c2)CSC[C@H](C(=O)N[C@@H](C)C(=O)N(C)CC(=O)N(C)CC(=O)N(C)CC(=O)N[C@H](CCCNC(=N)N)C(=O)N[C@H](CCCNC(=N)N)C(=O)O)NC(=O)[C@H](CC(C)C)NC(=O)[C@@H]2CCCN2C(=O)[C@H](C)NC(=O)[C@H](CC(=O)O)NC(=O)[C@H](Cc2c[nH]c4ccccc24)NC(=O)[C@@H]2CCCN2C(=O)[C@H](CSC3)NC(=O)[C@H](Cc2c[nH]c3ccccc23)NC(=O)[C@@H]2CCCN2C(=O)[C@H](CC(N)=O)NC(=O)[C@H](Cc2c[nH]c3ccccc23)NC(=O)[C@H]([C@@H](C)O)NC(=O)[C@H](CC(N)=O)NC1=O`: the Ki was greater than 50 µM on Kallikrein-13 (hek293); 1.45 µM in [1]; greater than 50 µM on Kallikrein-2; greater than 50 µM at Coagulation factor XI; 50 µM on Kallikrein-5; greater than 50 µM on Kallikrein-1 (hek293). The Ki at Granzyme B is greater than 50 µM. This compound gave a half-life in [2] of 1.3 h. In addition, the clearance in [3] was 8.2 mL/min/kg. The compound also displayed a half-life at 4 µM in series [4] greater than 24 h. The Vd in [5] worked out at 0.93 L/kg.
Regarding `CC(=O)N[C@H]1CSCc2cc3cc(c2)CSC[C@H](NC(=O)[C@H](CCCCNC(=N)N)NC(=O)[C@H](Cc2ccc(O)cc2)NC(=O)[C@@H]2CCN2C(=O)[C@H](Cc2ccccc2)NC(=O)[C@H](CO)NC1=O)C(=O)N[C@@H](C)CN[C@@H](Cc1cnc[nH]1)C(=O)N[C@@H](CCC(N)=O)C(=O)N[C@@H](CC(=O)O)C(=O)N[C@@H](CC(C)C)C(=O)N[C@H](C(=O)O)CSC3`, the Ki was greater than 50 µM on Kallikrein-13 (hek293); 3.4 µM in series [1]; 10 µM at Kallikrein-2; greater than 50 µM on Coagulation factor XI; greater than 50 µM on Kallikrein-5; greater than 50 µM at Kallikrein-1 (hek293). Further, the Ki on Granzyme B was greater than 50 µM. Also, the half-life in [2] was 0.8 h; in series [6] it was 39 h. For the same compound, the clearance in series [3] came out at 6.2 mL/min/kg. This compound also returned a half-life at 4 µM in series [4] greater than 24 h. In addition, in series [5], the Vd is 0.44 L/kg.
As to `CC[C@H](C)[C@@H]1NC(=O)[C@H](CC(=O)O)NC(=O)[C@@H]2CCCN2C(=O)[C@H](Cc2ccc(O)cc2)NC(=O)[C@H](Cc2ccc(O)cc2)NC(=O)[C@H](C(C)C)NC(=O)[C@@H]2CSCc3cc(cc(c3)CSC[C@@H](C(=O)N[C@@H](C)C(=O)N(C)CC(=O)N(C)CC(=O)N(C)CC(=O)N[C@H](CCCNC(=N)N)C(=O)N[C@H](CCCNC(=N)N)C(=O)O)NC1=O)CSC[C@H](NC(C)=O)C(=O)N[C@@H](CO)C(=O)N[C@@H](Cc1ccccc1)C(=O)N1CCC1C(=O)N[C@@H](Cc1ccc(O)cc1)C(=O)N[C@@H](CCCCNC(=N)N)C(=O)N2` (stereo partly specified), the Ki on Kallikrein-13 was 0.82 µM; in series [1], 2.65 µM; on Kallikrein-2, 10 µM; on Coagulation factor XI it was 0.5 µM; on Kallikrein-5, 0.8 µM; at Kallikrein-1, 50 µM. Further, the Ki at Granzyme B was greater than 50 µM. In [6], this compound had a half-life of 22 h.

In general, half-life refers to the time needed for the level to fall by half in the phase considered. A low value points to fast loss. For orientation: clearance means a measure of how efficiently the substance is removed, as volume per time. Lower therefore signals inefficient removal.

The values are drawn from ChEMBL document CHEMBL4033799, “Stable and Long-Lasting, Novel Bicyclic Peptide Plasma Kallikrein Inhibitors for the Treatment of Diabetic Macular Edema” (J Med Chem, 2018).
